Source: ChEMBL document CHEMBL4033796, “4-Amino-7,8-dihydro-1,6-naphthyridin-5(6 H)-ones as Inhaled Phosphodiesterase Type 4 (PDE4) Inhibitors: Structural Biology and Structure-Activity Relationships” (J Med Chem, 2018)

How the values were obtained:
[1] = target: 3',5'-cyclic-AMP phosphodiesterase 4B (Homo sapiens, UniProt Q07343); assay: Inhibition of recombinant human PDE4B1 using [3H]-cAMP as substrate […] measured after 60 mins by scintillation proximity assay
Method in brief: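 Compounds ranged from 10 μM to 10 pM. The reaction was started with PDE4 enzyme and run 60 min at room temperature with agitation (about 10−20% conversion), then stopped with SPA beads. [3H]-AMP was counted by scintillation.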

[2] = Inhibition of PDE4 in human whole blood PBMC assessed as reduction in LPS-induced TNFalpha production after 24 hrs by ELISA
Method in brief: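 Heparinized whole blood from healthy donors was preincubated with LPS (1 μg/mL final) at 37 °C for 10 min. It was then added to compounds in DMSO and incubated 24 h at 37 °C with agitation, then centrifuged. Serum TNF-α was measured by sandwich ELISA with TMB read-out at 450 nm. Experiments were done 2−3 times and duplicates were averaged.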

[3] = Apparent permeability of the compound by PAMPA assay; format: physicochemical

3',5'-cyclic-AMP phosphodiesterase 4B, sequence (Q07343 whole entry): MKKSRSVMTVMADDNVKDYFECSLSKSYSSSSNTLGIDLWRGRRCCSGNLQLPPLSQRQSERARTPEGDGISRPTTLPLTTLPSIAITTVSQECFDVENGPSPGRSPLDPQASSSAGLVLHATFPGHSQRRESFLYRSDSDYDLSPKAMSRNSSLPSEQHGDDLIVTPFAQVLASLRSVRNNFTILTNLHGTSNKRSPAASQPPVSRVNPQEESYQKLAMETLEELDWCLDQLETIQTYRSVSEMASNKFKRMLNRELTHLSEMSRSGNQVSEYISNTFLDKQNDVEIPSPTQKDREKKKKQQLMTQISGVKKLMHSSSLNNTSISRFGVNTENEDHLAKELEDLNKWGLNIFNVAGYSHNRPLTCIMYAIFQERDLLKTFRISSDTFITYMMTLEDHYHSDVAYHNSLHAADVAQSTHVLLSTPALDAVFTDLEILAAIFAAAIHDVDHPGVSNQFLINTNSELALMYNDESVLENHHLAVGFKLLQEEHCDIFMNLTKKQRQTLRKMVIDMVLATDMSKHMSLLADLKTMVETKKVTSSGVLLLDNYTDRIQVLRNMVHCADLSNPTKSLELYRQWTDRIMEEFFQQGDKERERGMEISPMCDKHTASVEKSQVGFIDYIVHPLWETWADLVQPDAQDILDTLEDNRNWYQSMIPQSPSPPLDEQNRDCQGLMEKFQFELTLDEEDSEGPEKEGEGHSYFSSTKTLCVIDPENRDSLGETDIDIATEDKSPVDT

IC50 [1] [nM] | IC50 [2] [nM] | Papp [3] [×10⁻⁶ cm/s] | Structure (SMILES)
2400 | – | – | Nc1cc(-c2ccccc2)nc2c1C(=O)NCC2
51 | – | – | COc1cccc(Nc2cc(-c3cc[n+]([O-])cc3)nc3c2C(=O)NCC3)c1
0.32 | 1.1 | – | O=C(NC1CC1)c1cccc(-c2cccc(-c3cc(Nc4cncc5ccccc45)c4c(n3)CCNC4=O)c2)c1
5.6 | 3 | – | O=C1NCCc2nc(-c3ccccc3)cc(Nc3n[nH]c4ncccc34)c21
1.2 | 0.66 | – | CCOC(=O)c1ccc(-c2cccc(-c3cc(Nc4cccc5ncccc45)c4c(n3)CCNC4=O)c2)cc1
32 | – | – | COc1cccc(Nc2cc(-c3ccccc3OC)nc3c2C(=O)NCC3)c1
11 | – | – | Cn1nc(Nc2cc(-c3ccccc3)nc3c2C(=O)NCC3)c2cccnc21
42 | – | – | Cc1ccncc1Nc1cc(-c2ccccc2)nc2c1C(=O)NCC2
0.28 | 2.3 | – | COc1cccc(Nc2cc(-c3cccc(-c4cccc(C(N)=O)c4)c3)nc3c2C(=O)NCC3)c1
1.6 | 5.4 | 2 | COc1cccc(Nc2cc(-c3ccccc3)nc3c2C(=O)NCC3)c1
0.23 | 2.8 | – | COc1cccc(Nc2cc(-c3cccc(-c4cccc(C(=O)NCCN(C)C)c4)c3)nc3c2C(=O)NCC3)c1
52 | 40 | – | COc1cccc(Nc2nc(-c3ccccc3)nc3c2C(=O)NCC3)c1
0.35 | 5.7 | 3.5 | COc1cccc(Nc2cc(-c3cccc(-c4ccc(C(=O)O)cc4)c3)nc3c2C(=O)NCC3)c1
3.6 | 6.5 | – | COc1cccc(Nc2cc(-c3ccncc3)nc3c2C(=O)NCC3)c1
8.4 | – | – | COc1cccc(Nc2cc(-c3cccc(OC)c3)nc3c2C(=O)NCC3)c1
1.8 | 4.2 | – | COc1cccc(Nc2cc(-c3cccc(-c4cccc(O)c4)c3)nc3c2C(=O)NCC3)c1
2.3 | 4.8 | – | O=C1NCCc2nc(-c3ccccc3)cc(Nc3ccc4ncccc4c3)c21
11 | – | – | O=C1NCCc2nc(-c3ccccc3)cc(Nc3cccc4ccccc34)c21
1.5 | 4.2 | – | NC(=O)c1ccc(Nc2cc(-c3ccccc3)nc3c2C(=O)NCC3)cc1
640 | – | – | COc1cccc(Nc2cc(-c3ccccc3)nc3c2C(=O)NCC3C)c1 (configuration not stated)
7.2 | 1.2 | – | CCOC(=O)c1ccc(-c2cccc(-c3cc(Nc4cccc(OC)c4)c4c(n3)CCNC4=O)c2)cc1
8.5 | – | – | COc1cccc(Nc2cc(C3CC3)nc3c2C(=O)NCC3)c1
0.11 | 0.36 | – | CN(C)CCCNC(=O)c1cccc(-c2cccc(-c3cc(Nc4cccc5ncccc45)c4c(n3)CCNC4=O)c2)c1
2.3 | 9.9 | – | COc1cc(Nc2cc(-c3ccccc3)nc3c2C(=O)NCC3)ccc1C(=O)O
8.2 | – | – | COc1cccc(Nc2cc(-c3cccc(Br)c3)nc3c2C(=O)NCC3)c1
2.1 | 0.43 | – | COc1cccc(Nc2cc(-c3cccc(-c4cccc(C(=O)NC5CC5)c4)c3)nc3c2C(=O)NCC3)c1
0.75 | 1.5 | – | O=C1NCCc2nc(-c3ccc(F)c(F)c3)cc(Nc3cccc4ncccc34)c21
13 | – | – | COc1cccc(Nc2cc(-c3cccc(OC)c3)nc3c2/C(=N/C#N)NCC3)c1
